Measured values taken from ChEMBL document CHEMBL1255404, “Spread of OXA-48-encoding plasmid in Turkey and beyond” (2010).
In brackets after ≈: the same amount, converted by molar mass.

Assays:
Assay type in all cases: functional
Escherichia coli [1] = assay: Antimicrobial activity against Escherichia coli isolate J53 harboring pEnc2 containing beta-lactamase OXA-48 located within transposon Tn1999 by Etest method
Summary of the method: (§1)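 β-Lactam MICs read with Etest strips. Strains are E. coli J53 recipient and J53 transconjugants carrying OXA-48-positive plasmids recovered from clinical enterobacterial isolates.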

Escherichia coli [2] = assay: Antimicrobial activity against Escherichia coli isolate J53 harboring pI-2 containing beta-lactamase OXA-48 located within transposon Tn1999.2 by Etest method; summary of the method: as §1
Escherichia coli [3] = assay: Antimicrobial activity against Escherichia coli isolate TOP10 harboring pPR containing beta-lactamase and TEM-101 by Etest method
Summary of the method: (§2)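 β-Lactam MICs read with Etest strips. Strains are E. coli TOP10 host and TOP10 transformants made with plasmid DNA extract when conjugation failed. Transformants were selected on LB agar with ticarcillin 50 μg/ml.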

Escherichia coli [4] = assay: Antimicrobial activity against Escherichia coli isolate J53 harboring p7A containing beta-lactamase OXA-48 located within transposon Tn1999 by Etest method; summary of the method: as §1
Klebsiella pneumoniae [5] = assay: Antimicrobial activity against Klebsiella pneumoniae isolate Kp3A expressing beta-lactamase OXA-48 by Etest method
Summary of the method: (§3)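 MICs of β-lactams read from Etest strips. The test organisms are carbapenem-resistant, OXA-48-positive clinical Enterobacteriaceae isolates recovered from Turkey, Lebanon, Egypt, France and Belgium.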

Klebsiella pneumoniae [6] = assay: Antimicrobial activity against Klebsiella pneumoniae isolate Kp7A expressing beta-lactamase OXA-48 by Etest method; summary of the method: as §3
Klebsiella pneumoniae [7] = assay: Antimicrobial activity against Klebsiella pneumoniae isolate KpBEL expressing beta-lactamase OXA-48 by Etest method; summary of the method: as §3
Escherichia coli [8] = assay: Antimicrobial activity against Escherichia coli isolate J53 harboring pBEL containing beta-lactamase OXA-48 located within transposon Tn1999.2 by Etest method; summary of the method: as §1
Klebsiella pneumoniae [9] = assay: Antimicrobial activity against Klebsiella pneumoniae isolate KpBIC expressing beta-lactamase OXA-48 by Etest method; summary of the method: as §3
Klebsiella pneumoniae [10] = assay: Antimicrobial activity against Klebsiella pneumoniae isolate KpL expressing beta-lactamase OXA-48 by Etest method
Escherichia coli [11] = assay: Antimicrobial activity against Escherichia coli isolate J53 harboring p4A containing beta-lactamase OXA-48 located within transposon Tn1999 by Etest method; summary of the method: as §1
Escherichia coli [12] = assay: Antimicrobial activity against Escherichia coli isolate J53 harboring p5A containing beta-lactamase OXA-48 located within transposon Tn1999 by Etest method; summary of the method: as §1
Escherichia coli [13] = assay: Antimicrobial activity against Escherichia coli isolate J53 harboring pL containing beta-lactamase OXA-48 located within transposon Tn1999.2 by Etest method; summary of the method: as §1
Escherichia coli [14] = assay: Antimicrobial activity against Escherichia coli isolate J53 harboring pEcA containing beta-lactamase OXA-48 located within transposon Tn1999.2 by Etest method; summary of the method: as §1
Escherichia coli [15] = assay: Antimicrobial activity against Escherichia coli isolate J53 harboring pBb containing beta-lactamase OXA-48 located within transposon Tn1999.2 by Etest method; summary of the method: as §1
Escherichia coli [16] = assay: Antimicrobial activity against Escherichia coli isolate J53 harboring pCF containing beta-lactamase OXA-48 located within transposon Tn1999 by Etest method; summary of the method: as §1
Escherichia coli [17] = assay: Antimicrobial activity against Escherichia coli isolate J53 harboring p6A containing beta-lactamase OXA-48 located within transposon Tn1999 by Etest method; summary of the method: as §1
Escherichia coli [18] = assay: Antimicrobial activity against Escherichia coli isolate J53 harboring pI-1 containing beta-lactamase OXA-48 located within transposon Tn1999.2 by Etest method; summary of the method: as §1
Escherichia coli [19] = assay: Antimicrobial activity against Escherichia coli isolate J53 harboring pEnc1 containing beta-lactamase OXA-48 located within transposon Tn1999 by Etest method; summary of the method: as §1
Escherichia coli [20] = assay: Antimicrobial activity against Escherichia coli isolate J53 harboring p3A containing beta-lactamase OXA-48 located within transposon Tn1999 by Etest method; summary of the method: as §1
Escherichia coli [21] = assay: Antimicrobial activity against Escherichia coli isolate J53 harboring pE containing beta-lactamase OXA-48 located within transposon Tn1999.2 by Etest method; summary of the method: as §1
Klebsiella pneumoniae [22] = assay: Antimicrobial activity against Klebsiella pneumoniae isolate Kp6A expressing beta-lactamase OXA-48 and TEM-150 by Etest method
Citrobacter freundii = assay: Antimicrobial activity against Citrobacter freundii isolate expressing beta-lactamase OXA-48 by Etest method
Providencia rettgeri = assay: Antimicrobial activity against Providencia rettgeri isolate expressing beta-lactamase OXA-48 and TEM-101 by Etest method
Enterobacter cloacae [23] = assay: Antimicrobial activity against Enterobacter cloacae isolate 2 expressing beta-lactamase OXA-48 and SHV-5 by Etest method
Klebsiella pneumoniae [24] = assay: Antimicrobial activity against Klebsiella pneumoniae isolate KpI-2 expressing beta-lactamase OXA-48 and CTX-M-15 by Etest method
Klebsiella pneumoniae [25] = assay: Antimicrobial activity against Klebsiella pneumoniae isolate KpE expressing beta-lactamase OXA-48 and CTX-M-15 by Etest method
Klebsiella pneumoniae [26] = assay: Antimicrobial activity against Klebsiella pneumoniae isolate KpB expressing OXA-48 and CTX-M-15 by Etest method
Klebsiella pneumoniae [27] = assay: Antimicrobial activity against Klebsiella pneumoniae isolate Kp11978 expressing beta-lactamase OXA-48, SHV-2a and TEM-1 by Etest method
Enterobacter cloacae [28] = assay: Antimicrobial activity against Enterobacter cloacae isolate 1 expressing beta-lactamase OXA-48 and SHV-5 by Etest method
Klebsiella pneumoniae [29] = assay: Antimicrobial activity against Klebsiella pneumoniae isolate KpI-1 expressing beta-lactamase OXA-48 and CTX-M-15 by Etest method
Escherichia coli [30] = assay: Antimicrobial activity against Escherichia coli isolate TOP10 harboring pBIC containing beta-lactamase OXA-48 located within transposon Tn1999.2 by Etest method; summary of the method: as §2
Escherichia coli [31] = assay: Antimicrobial activity against Escherichia coli isolate A expressing beta-lactamase OXA-48 and TEM-150 by Etest method
Klebsiella pneumoniae [32] = assay: Antimicrobial activity against Klebsiella pneumoniae isolate Kp4A expressing beta-lactamase OXA-48 and CTX-M-15 by Etest method
Klebsiella pneumoniae [33] = assay: Antimicrobial activity against Klebsiella pneumoniae isolate Kp5A expressing beta-lactamase OXA-48 and SHV-5 by Etest method
Escherichia coli [34] = assay: Antimicrobial activity against Escherichia coli isolate J53 harboring pA-1 containing beta-lactamase OXA-48 located within transposon Tn1999 by Etest method; summary of the method: as §1
Escherichia coli [35] = assay: Antimicrobial activity against Escherichia coli isolate TOP10 by Etest method; summary of the method: as §2
Escherichia coli [36] = assay: Antimicrobial activity against Escherichia coli isolate J53 by Etest method; summary of the method: as §1

C[C@H]1[C@H](NC(=O)/C(=N\OC(C)(C)C(=O)O)c2csc(N)n2)C(=O)N1S(=O)(=O)O [AZTREONAM]
MIC (Escherichia coli [1]): 0.06 µg/mL (≈ 0.138 µM) | MIC (Escherichia coli [2]): 0.06 µg/mL (≈ 0.138 µM) | MIC (Escherichia coli [3]): 0.06 µg/mL (≈ 0.138 µM) | MIC (Escherichia coli [4]): 0.06 µg/mL (≈ 0.138 µM) | MIC (Klebsiella pneumoniae [5]): 0.06 µg/mL (≈ 0.138 µM) | MIC (Klebsiella pneumoniae [6]): 0.06 µg/mL (≈ 0.138 µM) | MIC (Klebsiella pneumoniae [7]): 0.06 µg/mL (≈ 0.138 µM) | MIC (Escherichia coli [8]): 0.06 µg/mL (≈ 0.138 µM) | MIC (Klebsiella pneumoniae [9]): 0.06 µg/mL (≈ 0.138 µM) | MIC (Klebsiella pneumoniae [10]): 0.06 µg/mL (≈ 0.138 µM) | MIC (Escherichia coli [11]): 0.06 µg/mL (≈ 0.138 µM) | MIC (Escherichia coli [12]): 0.06 µg/mL (≈ 0.138 µM) | MIC (Escherichia coli [13]): 0.06 µg/mL (≈ 0.138 µM) | MIC (Escherichia coli [14]): 0.06 µg/mL (≈ 0.138 µM) | MIC (Escherichia coli [15]): < 0.12 µg/mL | MIC (Escherichia coli [16]): 0.06 µg/mL (≈ 0.138 µM) | MIC (Escherichia coli [17]): 0.06 µg/mL (≈ 0.138 µM) | MIC (Escherichia coli [18]): 0.06 µg/mL (≈ 0.138 µM) | MIC (Escherichia coli [19]): 0.06 µg/mL (≈ 0.138 µM) | MIC (Escherichia coli [20]): 0.06 µg/mL (≈ 0.138 µM) | MIC (Escherichia coli [21]): 0.06 µg/mL (≈ 0.138 µM)

C[C@@H](O)[C@H]1C(=O)N2C(C(=O)O)=C(SCCNC=N)C[C@H]12 [IMIPENEM ANHYDROUS]
MIC (Escherichia coli [1]): 0.75 µg/mL (≈ 2.51 µM) | MIC (Klebsiella pneumoniae [22]): > 32 µg/mL | MIC (Citrobacter freundii): > 32 µg/mL | MIC (Escherichia coli [2]): 0.5 µg/mL (≈ 1.67 µM) | MIC (Escherichia coli [4]): 0.75 µg/mL (≈ 2.51 µM) | MIC (Klebsiella pneumoniae [5]): > 32 µg/mL | MIC (Providencia rettgeri): > 32 µg/mL | MIC (Klebsiella pneumoniae [6]): > 32 µg/mL | MIC (Klebsiella pneumoniae [7]): 0.75 µg/mL (≈ 2.51 µM) | MIC (Enterobacter cloacae [23]): 0.75 µg/mL (≈ 2.51 µM) | MIC (Klebsiella pneumoniae [24]): 24 µg/mL (≈ 80.2 µM) | MIC (Klebsiella pneumoniae [25]): 2 µg/mL (≈ 6.68 µM) | MIC (Escherichia coli [8]): 0.75 µg/mL (≈ 2.51 µM) | MIC (Klebsiella pneumoniae [26]): 16 µg/mL (≈ 53.4 µM) | MIC (Klebsiella pneumoniae [9]): 0.5 µg/mL (≈ 1.67 µM) | MIC (Klebsiella pneumoniae [27]): 64 µg/mL (≈ 214 µM) | MIC (Enterobacter cloacae [28]): 0.5 µg/mL (≈ 1.67 µM) | MIC (Klebsiella pneumoniae [10]): > 16 µg/mL | MIC (Escherichia coli [11]): 0.38 µg/mL (≈ 1.27 µM) | MIC (Escherichia coli [12]): 0.38 µg/mL (≈ 1.27 µM) | MIC (Klebsiella pneumoniae [29]): 24 µg/mL (≈ 80.2 µM) | MIC (Escherichia coli [13]): 4 µg/mL (≈ 13.4 µM) | MIC (Escherichia coli [30]): 0.5 µg/mL (≈ 1.67 µM) | MIC (Escherichia coli [14]): 0.75 µg/mL (≈ 2.51 µM) | MIC (Escherichia coli [31]): 24 µg/mL (≈ 80.2 µM) | MIC (Escherichia coli [15]): 0.5 µg/mL (≈ 1.67 µM) | MIC (Escherichia coli [16]): 0.75 µg/mL (≈ 2.51 µM) | MIC (Escherichia coli [17]): 0.38 µg/mL (≈ 1.27 µM) | MIC (Klebsiella pneumoniae [32]): > 32 µg/mL | MIC (Escherichia coli [18]): 0.5 µg/mL (≈ 1.67 µM) | MIC (Klebsiella pneumoniae [33]): > 32 µg/mL | MIC (Escherichia coli [19]): 0.5 µg/mL (≈ 1.67 µM) | MIC (Escherichia coli [34]): 2 µg/mL (≈ 6.68 µM) | MIC (Escherichia coli [20]): 0.75 µg/mL (≈ 2.51 µM) | MIC (Escherichia coli [21]): 2 µg/mL (≈ 6.68 µM)

C[C@@H](O)[C@H]1C(=O)N2C(C(=O)O)=C(S[C@@H]3CN[C@H](C(=O)N(C)C)C3)[C@H](C)[C@H]12 [MEROPENEM]
MIC (Escherichia coli [1]): 0.12 µg/mL (≈ 0.313 µM) | MIC (Klebsiella pneumoniae [22]): > 32 µg/mL | MIC (Citrobacter freundii): > 32 µg/mL | MIC (Escherichia coli [2]): 0.094 µg/mL (≈ 0.245 µM) | MIC (Escherichia coli [3]): 0.25 µg/mL (≈ 0.652 µM) | MIC (Escherichia coli [4]): 0.12 µg/mL (≈ 0.313 µM) | MIC (Klebsiella pneumoniae [5]): > 32 µg/mL | MIC (Providencia rettgeri): > 32 µg/mL | MIC (Klebsiella pneumoniae [6]): > 32 µg/mL | MIC (Klebsiella pneumoniae [7]): 0.5 µg/mL (≈ 1.3 µM) | MIC (Enterobacter cloacae [23]): 0.75 µg/mL (≈ 1.96 µM) | MIC (Klebsiella pneumoniae [25]): 2 µg/mL (≈ 5.22 µM) | MIC (Escherichia coli [8]): 0.5 µg/mL (≈ 1.3 µM) | MIC (Klebsiella pneumoniae [26]): 32 µg/mL (≈ 83.4 µM) | MIC (Klebsiella pneumoniae [9]): 0.5 µg/mL (≈ 1.3 µM) | MIC (Klebsiella pneumoniae [27]): 64 µg/mL (≈ 167 µM) | MIC (Enterobacter cloacae [28]): 0.5 µg/mL (≈ 1.3 µM) | MIC (Escherichia coli [11]): 0.094 µg/mL (≈ 0.245 µM) | MIC (Escherichia coli [12]): 0.094 µg/mL (≈ 0.245 µM) | MIC (Escherichia coli [13]): 0.19 µg/mL (≈ 0.495 µM) | MIC (Escherichia coli [35]): 0.06 µg/mL (≈ 0.156 µM) | MIC (Escherichia coli [30]): 0.5 µg/mL (≈ 1.3 µM) | MIC (Escherichia coli [14]): 0.19 µg/mL (≈ 0.495 µM) | MIC (Escherichia coli [31]): 24 µg/mL (≈ 62.6 µM) | MIC (Escherichia coli [15]): 0.12 µg/mL (≈ 0.313 µM) | MIC (Escherichia coli [16]): 0.12 µg/mL (≈ 0.313 µM) | MIC (Escherichia coli [17]): 0.094 µg/mL (≈ 0.245 µM) | MIC (Klebsiella pneumoniae [32]): > 32 µg/mL | MIC (Escherichia coli [18]): 0.094 µg/mL (≈ 0.245 µM) | MIC (Klebsiella pneumoniae [33]): > 32 µg/mL | MIC (Escherichia coli [19]): 0.094 µg/mL (≈ 0.245 µM) | MIC (Escherichia coli [34]): 0.25 µg/mL (≈ 0.652 µM) | MIC (Escherichia coli [20]): 0.12 µg/mL (≈ 0.313 µM) | MIC (Escherichia coli [21]): 2 µg/mL (≈ 5.22 µM) | MIC (Escherichia coli [36]): 0.06 µg/mL (≈ 0.156 µM)
